# Source: PubChem BioAssay
# Compounds with a hit are over-represented: about 2.1% of the library has one in this group of screens.
# MC4R ag barr = activates human MC4R beta-arrestin recruitment; AID 540308; actives 0.98% (n = 360,000); U2OS MC4R beta-arrestin complementation, luminescence; percent of melanotan II response, DMSO zero; P32245; activation, % at 8.9 µM;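 active = activation above a per-plate cutoff, the mean activation of sample wells on that plate plus 3 SD, cut at about 8% in these data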
# MC4R antag cAMP = human MC4R antagonism in cAMP assay; actives 0.48% (n = 360,000); inhibition, % at 6.5 µM; P32245; MC4R-expressing cells, MTII-stimulated cAMP, LANCE TR-FRET;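 active = inhibition above its plate's cutoff, the mean of tested wells on that plate plus 3 SD, cut at about 29% in these data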;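 also: 0% = Melanotan II alone and 100% = Melanotan II plus saturating MCL0020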
#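 Assay system: U2OS cells stably expressing human melanocortin 4 receptor (MC4R) / Dosing: 6.5 µM / Timing: compound 30 min, challenge 1 h, detection 1 h / Measured by: Eu-cAMP/anti-cAMP TR-FRET, emission 671 nm / Replicates: singlicate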
# TLR4-MyD88 BLA = blocks binding of human TLR4 to MyD88. O00206+Q99836. HeLa CL3-4 TLR4/MyD88 BLA complementation, FRET ratio. inhibition, % at 8.4 µM. actives 0.18% (n = 200,000). AID 861; in the data active = inhibition above about 25%;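 also: 0% = vehicle and 100% = reference inhibitor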
# MIN6 prolif = induces beta-cell replication in MIN6 cells; MIN6 cells proliferation, ATPlite luminescence, 48 h; cells starved in 0.2% serum; 100% = growth in 10% serum; proliferation, % at 10 µM; actives 0.29% (n = 330,000);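 active = compounds whose signal lies at least 3.5 SD above the mean of all wells on their plate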;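 also: 0% = DMSO-treated cells in low-serum medium and 100% = 10% serum control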
# TLR9-MyD88 inh = inhibitors of human TLR9-MyD88 binding; AID 504734; actives 0.21% (n = 340,000); CHO BLA complementation TLR9-MyD88, CCF4 FRET ratio; inhibition, % at 4.98 µM;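 active = inhibition above the mean over all tested compounds plus 3 SD, cut at about 21% in these data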;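 also: 0% = DMSO only wells and 100% = clavulanate BLA inhibitor control wells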
# NOD2-RIPK2 inh = blocks binding of human NOD2 to RIPK2. inhibition, % at 4.98 µM. O43353. actives 0.38% (n = 360,000). CHO BLA complementation NOD2-RIPK2, CCF4 ratio; in the data active = inhibition above about 21%;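 also: 0% = vehicle only and 100% = reference blocker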
# The depositor's hits bear a star; nt = no result given; ! = a repeat was not active.
SMILES,MC4R ag barr,MC4R antag cAMP,TLR4-MyD88 BLA,MIN6 prolif,TLR9-MyD88 inh,NOD2-RIPK2 inh
Oc1ccc(Br)cc1Cn1nnc2ccccc21,-0.8,-1.9,nt,-3.1,-3.0,5.8
CN(C(=O)c1ccc(OC2CCN(C(=O)c3cccnc3)CC2)cc1)C1CCCCC1,-2.2,6.7,9.1,-1.2,-4.6,1.4
NC(=O)CSc1nc2scc(-c3ccc(Cl)cc3)c2c(=O)n1Cc1ccccc1,8.7*,12.9,-5.6,-1.6,-13.9,-7.3
Cc1cc(=O)oc2cc(NC(=O)C3COc4ccccc4O3)ccc12 (centres undefined),10.6*,13.4,-7.3,1.3,-0.8,11.7
COc1ccc(/C=C2\SC(=O)N(CC(=O)Nc3cccnc3)C2=O)cc1OC,-1.2,7.0,1.4,-3.8,-9.7,0.0
C[C@@H]1CN([C@@H](C)CO)C(=O)CCCn2nncc2CO[C@H]1CN(C)C(=O)c1ccccc1,1.8,4.1,nt,nt,1.6,-15.5
CCN(CC)S(=O)(=O)c1ccc(/C=C/C(=O)OCC(=O)NNC(=O)c2ccc(OC)cc2)cc1,-1.0,11.6,nt,-1.3,-4.4,-2.2
COC(=O)c1scc(C)c1N1C(=O)c2ccccc2C1=O,-0.8,0.7,nt,-2.2,nt,-9.7
Cc1ccc(NC(=O)c2ccc(NCCCN3CCOCC3)c([N+](=O)[O-])c2)cc1Cl,-1.2,-7.1,6.6,0.0,7.7,2.8
Cc1cc(S(=O)(=O)Nc2ccc3ccccc3c2)c(C)s1,8.8*,-6.3,-3.8,-5.2,1.0,6.2
Cc1ccccc1CNC(=O)CC1C(=O)NCCN1CC1CCCCC1 (centres undefined),-0.1,8.6,-7.7,2.7,2.9,0.2
COc1ccc(-c2nn(-c3ccccc3)cc2C=O)cc1[N+](=O)[O-],9.5*,-4.3,nt,-0.9,-11.7,2.7
O=C(Nc1cccc(-c2cnc3ccccc3n2)c1)c1cccc(NC(=O)c2ccco2)c1,34.7*,-1.1,-2.1,-4.8,9.0,-1.7
COc1ccc(/C=N\NC(=O)COc2ccc(C(C)(C)C)cc2)cc1Cn1nc(C)cc1C,22.2*,4.3,7.4,-3.1,5.2,-3.7
COc1cccc(-n2cc3c(=O)n(C)c(=O)n(C)c3c2)c1,-0.1,2.7,8.3,-1.2,-9.3,4.2
S=c1nc(NCCc2ccccc2Cl)c2ccccc2[nH]1,12.1*,-1.8,nt,0.3,-24.2,-9.8
Clc1cc(Br)ccc1OCCCNCc1ccccc1,8.8*,3.4,0.1,-6.3,-6.5,-0.1
C=CCSc1nnc(NC(=O)c2nc(SCC)ncc2Cl)s1,-0.5,6.3,-7.3,-0.2,3.4,-4.1
CC(C)(C)c1ccc(S(=O)(=O)NCCc2ccncc2)cc1,-1.9,-1.4,-3.2,1.4,2.0,-4.7
COc1ccc(CCNC(=O)CCS(=O)(=O)c2ccc3c(c2)NC(=O)CO3)cc1OC,-2.1,-4.5,nt,0.5,6.4,-2.6
COc1ccc(C(=O)N=C2CCC(C#N)=C3c4cc(OC)c(OC)cc4CCN23)cc1,0.5,-3.7,4.6,7.2*,3.5,-1.6
CCOc1ccc(CCNC(=O)CSc2ncn[nH]2)cc1OCC,-2.7,20.7,nt,4.6,-4.9,-3.4
COC(=O)c1sc2nc(C)cc(C)c2c1N,0.0,8.5,9.4,-2.9,17.9,3.7
CCOc1cc(S(=O)(=O)Nc2ccc(CC)cc2)ccc1Cl,9.4*,2.1,5.3,-5.5,0.1,12.0
CCc1ccc(N2C(=O)/C(=C/c3cccs3)N(CC(=O)OC)C2=S)cc1,9.1*,2.0,-23.5,-2.1,19.6,2.5
SMILES,MC4R ag barr,MC4R antag cAMP,TLR4-MyD88 BLA,MIN6 prolif,TLR9-MyD88 inh,NOD2-RIPK2 inh
Nc1c(S(=O)(=O)c2cccs2)c2nc3ccccc3nc2n1/N=C/c1cccc(O)c1,8.4*,16.9,1.8,-3.5,1.9,2.1
COc1ccccc1-c1cc(C(=O)Nc2ccccc2SC)no1,8.7*,-8.3,-1.7,-1.7,-8.9,-2.7
COc1cccc(OC)c1-c1nn2c(-c3cc(-c4ccccc4)n[nH]3)nnc2s1,36.1*,-4.7,-8.1,-1.3,7.4,11.3
CCNC(=O)C1(C)CCN(C(=O)C(c2ccccc2)c2ccccc2)C1 (centres undefined),-0.5,-0.6,nt,nt,nt,-4.0
Cc1ccc(OCCNC(=O)[C@H]2O[C@@H](n3cnc4c(N)ncnc43)[C@H](O)[C@@H]2O)cc1C,nt,nt,nt,nt,nt,4.4
CCC(C)(C)c1ccc(OCCCC[n+]2cccc(C)c2)c(C(C)(C)CC)c1,18.6*,11.0,11.4,nt,-10.3,1.4
O=C(CSc1nnc(NC(=O)c2c(F)cccc2Cl)s1)Nc1ccccc1F,-0.3,18.2,nt,-3.3,6.3,-0.1
Cc1nnc(NC(=O)c2nc(S(=O)(=O)Cc3ccccc3C)ncc2Cl)s1,1.8,21.8,nt,-8.0,10.3,11.1
COc1ccc(/C=N/NC(=O)c2ccco2)cc1Cn1nc(C)cc1C,-1.6,12.1,-7.1,0.0,1.8,6.9
COc1ccc(Cn2c(-c3ccc(C)cc3)nc3c(c(=O)c4ccccc4n3C)c2=O)cc1,9.2*,14.8,1.0,0.0,7.0,-5.7
CCOc1ccc(/C=C/C(=O)Nc2ccccc2C(F)(F)F)cc1,8.8*,7.1,6.9,-2.5,-0.3,10.9
COc1cccc(NC(=S)N(CCC(C)C)C2CCN(C(C)=O)CC2)c1,-0.8,2.0,nt,-1.9,-1.5,-7.3
O=C(c1ccc(COc2ccc(Cl)cc2)o1)N1N=C(C(F)F)CC1(O)C(F)F (centres undefined),8.7*,-5.0,-3.2,-5.7,14.7,-5.6
Nc1nonc1-n1nnc(C(=O)N/N=C/c2ccc(Br)cc2)c1-c1ccc2c(c1)OCO2,8.8*,7.1,nt,1.3,-9.4,-1.6
CCOc1ccc(C(=O)Nc2nc(C)c(C(=O)OC)s2)cc1,8.3*,11.4,nt,-4.2,nt,-2.2
COc1ccc2[nH]c3c(=O)n(/N=C/[C@H]4C(C)C=C(C)CC4C)c(=O)[nH]c3c2c1 (some centres undefined),8.3*,20.3,-38.0,-5.3,1.1,0.6
COc1ccc(CCNC(=O)Nc2ccc(F)cc2F)cc1OC,-1.4,-4.7,nt,-3.2,-5.5,1.1
Cc1ccnc(NC(=O)Nc2ccc3c(c2)N(C)C(=O)CS3)c1,9.1*,5.3,-7.9,0.0,-2.9,-20.3
Cn1c(=O)c2cc(NC(=O)Cc3cccnc3)ccc2n1-c1ccc2ccccc2c1,-2.2,0.7,nt,nt,nt,-0.8
Cc1ccc(NC(=O)C(Cc2ccccc2)NC(=O)OCc2ccccc2)cc1C (centres undefined),8.8*,10.8,-11.0,0.1,-10.2,-0.1
Cc1onc(-c2ccccc2)c1C(=O)Nc1ccc(S(=O)(=O)N2CCOCC2)cc1,-2.1,10.8,nt,1.0,-5.1,-11.0
O=C(Nc1ccc(F)c(F)c1)c1cnc(-c2ccccc2)nc1-c1ccccc1,8.7*,-1.2,5.8,-1.1,15.8,-12.4
CCCCn1c(N)c(N(Cc2ccccc2OC)C(=O)CN2C(=O)NC3(CCCC3)C2=O)c(=O)[nH]c1=O,-3.3,10.3,nt,-4.3,-0.3,1.4
C#CCOCCOCCOCCNc1nc(N2CCN(C(=O)CCCCCCCCCCNC(=O)Cn3cc(C[C@@H](C)O)nn3)CC2)nc(N2CCN(C(=O)CCCCCCCCCCNC(=O)[C@H](CCCN=C(N)N)n3cc(C[C@@H](C)CC)nn3)CC2)n1,-2.0,42.2*,nt,-6.8,19.1,24.2*
Cc1cccc(C(=O)Nc2nnc(SCC(=O)Nc3ccc4c(c3)oc3ccccc34)s2)c1,9.4*,0.7,-0.5,0.1,-0.9,-7.5
COc1cccc(-c2cnc3c(NC=O)cc(-c4ccccc4Oc4ccccc4)cn23)c1,8.8*,1.0,nt,nt,nt,5.3
